Sampled rows, rich in hits. Any-hit rate of the full collection: about 2.8%.
SIRT5 inh – blocks human SIRT5 desuccinylation of peptide; Purified SirT5, succinyl-peptide AMC, trypsin-coupled fluorescence; Q9NXA8; inhibition, % at 15 µM; actives 1.1% (n = 330,000); in the data active = inhibition above about 15%; inconclusive = no clear call, values can overlap the other calls
DENV2 CPE – DENV2-induced cell death inhibition | DENV2-infected cells, cytopathic effect rescue, plate reader | CPE inhibition, % at 9.99 µM | actives 1.7% (n = 350,000) | AID 651640; in the data active = CPE inhibition above about 20%, passing the limit was not always enough; inconclusive = no clear call, values can overlap the other calls; tested in BHK-21 cells;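 note: 0% = median of neutral control wells and 100% = median of positive control wells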
E-sel inducer – induces E-selectin expression in human endothelial cells | P16581 | actives 0.37% (n = 260,000) | activation, % at 7.58 µM | HUVEC E-selectin immunofluorescence imaging; normalized: neutral wells 0, TNF-alpha wells 100 | AID 686992;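 active = mean E-selectin-positive cell signal at least 10% of the positive control, reached in at least 60% of replicates, without over 20% cell loss; inconclusive = no rule given, readout overlaps actives, possibly toxicity-flagged; inactive = the rest, including those meeting only one limit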
Target sequence (P16581 whole entry, looked up): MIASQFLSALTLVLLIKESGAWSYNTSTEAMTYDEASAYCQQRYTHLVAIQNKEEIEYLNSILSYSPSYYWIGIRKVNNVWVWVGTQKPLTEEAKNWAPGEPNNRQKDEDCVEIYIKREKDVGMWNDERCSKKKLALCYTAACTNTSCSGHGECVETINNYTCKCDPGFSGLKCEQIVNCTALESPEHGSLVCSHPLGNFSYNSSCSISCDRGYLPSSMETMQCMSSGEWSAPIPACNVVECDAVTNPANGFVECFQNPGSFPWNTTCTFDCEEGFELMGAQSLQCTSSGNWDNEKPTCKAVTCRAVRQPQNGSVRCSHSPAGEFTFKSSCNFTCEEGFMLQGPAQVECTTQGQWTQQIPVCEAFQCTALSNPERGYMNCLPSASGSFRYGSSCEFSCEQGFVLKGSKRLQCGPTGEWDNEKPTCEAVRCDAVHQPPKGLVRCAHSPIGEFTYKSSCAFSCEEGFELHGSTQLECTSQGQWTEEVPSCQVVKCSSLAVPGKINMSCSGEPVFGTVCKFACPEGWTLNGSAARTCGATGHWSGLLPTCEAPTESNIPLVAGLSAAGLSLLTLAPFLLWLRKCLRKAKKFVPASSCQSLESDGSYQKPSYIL
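Test system – human umbilical vein endothelial cells (HUVEC), E-selectin induction · Input – 3,000 HUVEC seeded per well · Buffer or medium – EGM-2, gelatin · Compound dosing – single-point compound dose · Detection – immunofluorescence imaging · Measure – percent E-selectin-positive cells · Controls – TNF-alpha high, DMSO low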
* hit, by the source's call; ? = inconclusive; . = no result shown; ! = not active in a repeat.

SMILES	SIRT5 inh	DENV2 CPE	E-sel inducer
O=C1C2(CCCC13COC(c1ccc(O)cc1)OC3)COC(c1ccc(O)cc1)OC2 (centres undefined)	-1	28*	.
CC1CCCCN1Cc1c(O)ccc2c(=O)c(-c3ccc(Cl)cc3)coc12 (centres undefined)	-5	2	.
COc1ccc(NC(=O)N(C)C[C@H]2OCCCC[C@@H](C)Oc3ccc(NS(=O)(=O)c4c(C)noc4C)cc3C(=O)N([C@H](C)CO)C[C@H]2C)cc1	.	1	0
Cc1noc(C)c1NC(=O)N(C)C[C@H]1Oc2ccc(NS(=O)(=O)c3c(C)noc3C)cc2C(=O)N([C@H](C)CO)C[C@@H]1C	3	30*!	31*!
CCC(=O)Nc1ccc2c(c1)C(=O)N(C)C[C@H](OC)[C@H](C)CN(Cc1ccccc1OC)[C@H](C)CO2	1	-5	0
O=C1CN(Cc2ccccc2)C[C@H]2[C@@H](c3ccc(-c4ccccc4)cc3)[C@H](CO)N12	-5	-7	1
CNc1nc(NCc2ccc(C)cc2C)c2sccc2n1	-2	10	0
CNC[C@@H]1Oc2cc(C#CCC(C)C)ccc2S(=O)(=O)N([C@@H](C)CO)C[C@H]1C	0	5	0
CSc1ncc(Cl)c(C(=O)Nc2ccccc2C)n1	1	3	0
CC1=NCCN1CCNC(=O)Nc1cc(C)cc(C)c1	21*	-1	.
C[C@@H]1CCCCO[C@H](CN(C)S(=O)(=O)c2cccs2)[C@H](C)CN([C@@H](C)CO)C(=O)c2cc(NC(=O)c3ccccc3)ccc2O1	.	3	0
Cc1noc(C)c1S(=O)(=O)Nc1ccc2c(c1)CC(=O)N([C@@H](C)CO)C[C@@H](C)[C@H](CN(C)S(C)(=O)=O)O2	.	2	-8
O=S(=O)(N[C@H]1CC[C@@H](CCn2cc(-c3cccc(F)c3)nn2)O[C@H]1CO)c1ccc(F)cc1	1	8	0
CCCCN1C[C@H](Cc2ccccc2)[C@@H](CC(=O)Nc2ccc(OC)cc2)C1=O	1	3	1
Cc1noc(C)c1S(=O)(=O)Nc1ccc2c(c1)C(=O)N([C@H](C)CO)C[C@H](C)[C@@H](CN(C)S(=O)(=O)c1cccs1)O2	-6	8	0
C[C@@H]1CN([C@@H](C)CO)S(=O)(=O)c2ccc(C3=CCCCC3)cc2O[C@H]1CN(C)C(=O)c1ccc(F)cc1	9	-3	0
O=C(C[C@H]1C=C[C@H](NC(=O)C2CC2)[C@@H](CO)O1)NCCCN1CCOCC1	1	?	-1
COc1ccc2c3c([nH]c2c1)[C@H](CO)N(Cc1cc(F)ccc1F)CC31CN(C(=O)CN(C)C)C1	-1	26*	0
O=C(c1ccc2c(c1)OCO2)N1CC(=O)N2[C@H](C1)[C@H](c1ccc(C#CCC3CCCC3)cc1)[C@@H]2CO	24*	1	-1
COc1cc(CN2CCCC(C(=O)c3ccc(C(C)(C)C)cc3)C2)cc(OC)c1O (centres undefined)	-2	26*	.
N#C[C@@H]1[C@@H](c2ccc(-c3cccc(F)c3)cc2)[C@H](CO)N1c1nc(-c2ccccc2)cs1	7	90*	0
CC(=O)N1CC2(C1)[C@@H](c1ccc(-c3ccc(C#N)cc3)cc1)[C@@H](CO)N2C(C)=O	7	1	0
COc1ccc2c3c(n(C)c2c1)[C@@H](CO)N(Cc1ccccc1F)CC31CN(C(=O)C2CCCC2)C1	0	-8	0
O=C(CN1CCOCC1)N1CCCCN2[C@H](CO)[C@H](c3ccc(/C=C/c4ccccc4)cc3)[C@H]2C1	5	54*	0
COc1ccc(COC(=O)C2=C(C)NC(=O)NC2c2ccccc2F)cc1 (centres undefined)	2	39*	-2
SMILES	SIRT5 inh	DENV2 CPE	E-sel inducer
COc1ccc(S(=O)(=O)Nc2ccc3c(c2)C(=O)N([C@@H](C)CO)C[C@@H](C)[C@@H](CN(C)Cc2ccc(C(=O)O)cc2)OCCCC[C@@H](C)O3)cc1	1	2	0
O=C(O)COc1ccccc1-c1ccccc1	-1	-12	.
O=C(C1CCCCC1)N1C[C@@H]2[C@H](c3ccccc31)[C@H](CO)N2C(=O)c1ccccc1F	-2	-11	-1
CC(=O)N(C)C[C@H]1[C@H](c2ccc(-c3ccc(F)cc3)cc2)[C@@H](CO)N1C(C)=O	2	33*	0
Cc1ccc2oc3c(c(=O)c2c1)C(c1cccc(Cl)c1)N(CCCN1CCOCC1)C3=O (centres undefined)	.	55*	1
COc1ccc2c3c(n(C)c2c1)[C@H](CO)N(C)CC31CN(S(C)(=O)=O)C1	.	23*	0

Assay outcomes from PubChem BioAssay.
